NR2E3 ag-1: agonists of human NR2E3 nuclear receptor | Q9Y5X4 | CHO-S Gal4-NCOR/VP16-NR2E3 two-hybrid, luciferase | inhibition of corepressor binding, % at 3.98 µM | actives 0.35% (n = 360,000) | AID 602229;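 active = inhibition above the mean of all tested compounds plus 3 SD, cut at about 70% in these data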;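 also: 0% = DMSO with NR2E3 transfected cells and 100% = cells lacking NR2E3 construct; higher means lower luciferase signal from less NR2E3 corepressor binding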
Target sequence (Q9Y5X4 whole entry, looked up, the tested form may be a part): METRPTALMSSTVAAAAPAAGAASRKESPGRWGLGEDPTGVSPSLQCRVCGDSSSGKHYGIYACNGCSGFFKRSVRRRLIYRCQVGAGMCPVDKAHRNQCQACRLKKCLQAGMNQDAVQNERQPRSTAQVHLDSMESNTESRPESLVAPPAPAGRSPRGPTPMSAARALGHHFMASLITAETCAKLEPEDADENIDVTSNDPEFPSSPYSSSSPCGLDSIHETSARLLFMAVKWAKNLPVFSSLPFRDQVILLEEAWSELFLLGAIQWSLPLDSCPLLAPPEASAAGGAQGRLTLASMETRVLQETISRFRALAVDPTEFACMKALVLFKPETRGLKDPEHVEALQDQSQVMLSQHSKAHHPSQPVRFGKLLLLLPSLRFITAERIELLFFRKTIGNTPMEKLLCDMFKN
GalR3 antag: human GalR3 antagonism | O60755 | HEK293 GalR3-CNG cAMP membrane potential fluorescence; galR3 body fused to GalR1 C-terminus | inhibition, % at 3 µM | actives 0.44% (n = 360,000);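 active = inhibition above the screen-wide average plus 3 SD, cut at about 13% in these data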;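 also: forskolin and galanin both at EC90 stimulate the cells; cAMP rise reported by CNG channel membrane potential dye signal; 0% = forskolin plus galanin with DMSO and 100% = forskolin alone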
Target sequence (O60755 1-299 limits assumed): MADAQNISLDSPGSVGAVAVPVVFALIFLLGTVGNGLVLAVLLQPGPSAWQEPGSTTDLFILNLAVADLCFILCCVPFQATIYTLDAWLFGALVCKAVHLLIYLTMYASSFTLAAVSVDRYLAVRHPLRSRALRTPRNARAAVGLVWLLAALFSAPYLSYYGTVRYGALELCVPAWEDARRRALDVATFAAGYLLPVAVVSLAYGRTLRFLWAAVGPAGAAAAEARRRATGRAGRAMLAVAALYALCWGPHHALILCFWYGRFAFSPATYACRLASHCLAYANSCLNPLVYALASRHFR
GASC-1 inh: inhibitors of human GASC-1 (JMJD2C) demethylase | GST-JMJD2C(1-420) H3K9me3 demethylation, DELFIA europium | Q9H3R0 | actives 0.069% (n = 330,000) | inhibition, % at 2.35 µM;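 active = more than half of a compound's replicate wells show inhibition beyond 50%, single wells judged on their own value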;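 also: signal counts dimethyl H3K9 product captured on neutravidin plate; 0% = median of DMSO wells and 100% = 0.3 times that DMSO median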
NR2E3 ag-2: NR2E3 (human) agonism | Q9Y5X4 | GST-NR2E3/biotin-RetCOR TR-FRET, 1536-well | inhibition of corepressor binding, % at 4.78 µM | actives 0.12% (n = 320,000) | AID 2300;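 active = percent inhibition above the cutoff of mean plus 3 SD of all tested compounds, set per screening campaign, cut at about 20% in these data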;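 also: 0% = DMSO wells and 100% = biotin wells as full block of FRET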
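Assay system: NR2E3–RetCOR corepressor complex. Quantity: 1.35 nM GST-NR2E3. Buffer or medium: pH 7.5 Tris-based buffer. Reagent: biotinylated RetCOR corepressor at 7 nM final. Schedule: 5 h at 4 °C. Detection: TR-FRET, emission read at 617 and 671 nm. Replicates: one well per compound, singlicate testing.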
Jurkat NFkB inh: inhibitors of the PMA/ionomycin-induced NF-kB reporter in Jurkat cells; PMA/ionomycin-induced NF-kB luciferase reporter, luminescence; inhibition, % at 4 µM; actives 0.53% (n = 330,000); AID 435003; in the data active = inhibition above about 50%
697 NFkB inh: lowers PMA/ionomycin-induced NF-kB signal in 697 B cells | 697 B-cell NF-kB luciferase reporter, 16 h | inhibition, % at 4 µM | actives 0.33% (n = 330,000) | AID 435022; in the data active = inhibition above about 35%
GalR3 antag conf: GalR3 (human) antagonism, confirmation; shares compounds with GalR3 antag; HEK293 GalR3 CNG cAMP biosensor, membrane potential fluorescence; galR3 fused to GalR1 carboxy tail; challenged with forskolin and galanin at EC90; inhibition, % at 3 µM; actives 59% (n = 1,600); AID 652245;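 active = inhibition above the primary screen's cutoff, the mean inhibition of all screened compounds plus 3 SD, cut at about 13% in these data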;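 also: 0% = forskolin plus galanin and 100% = forskolin alone with DMSO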
CNG parental: counter-screen for GalR3 antagonists: nonspecific agonists in parental HEK-CNG cells; shares compounds with GalR3 antag; HEK293-CNG parental cells, cAMP membrane potential fluorescence; normalised: DMSO wells 0%, forskolin wells 100%; activation, % at 3 µM; actives 10% (n = 1,600); AID 652268; in the data active = activation above about 1.3%
An asterisk follows results filed as active; u = inconclusive; x = not tested or not shown; ! = not active in a repeat. An excerpt weighted towards active compounds, which were near 1.5% of everything screened.

SMILES | NR2E3 ag-1 | GalR3 antag | GASC-1 inh | NR2E3 ag-2 | Jurkat NFkB inh | 697 NFkB inh | GalR3 antag conf | CNG parental
O=C(COC(=O)c1n[nH]c2ccccc12)NCCc1ccc(Cl)cc1 | -20.1 | 35.9* | 7.4 | 0.1 | 2.9 | 13.3 | 56.3* | 0.5
O=C(CSc1nnc(CNC(=O)c2cccs2)o1)c1ccc(Cl)cc1 | -6.5 | -6.1 | 5.5 | -1.9 | -7.1 | -0.8 | x | x
O=C(CSc1nnc(C2CC2)n1-c1ccccc1)NCCc1ccccc1 | 2.1 | -1.7 | 3.6 | 1.1 | 12.7 | 4.4 | x | x
COc1cc(C(=O)NCC(=O)N/N=C(/C)c2cccs2)cc(OC)c1OC | -6.0 | 0.4 | 14.8 | -1.3 | -6.1 | 21.8 | x | x
COc1ccccc1-n1c(-c2ccccc2)c[n+]2c1CCc1ccccc1-2 | 0.7 | 52.8* | u | 4.4 | 32.7 | 4.3 | 67.9*! | 1.6*
Cc1cccc(C)c1NC(=O)CN(C)C(=O)c1cccc(S(=O)(=O)N2CCN(c3ccccc3)CC2)c1 | 24.1 | -1.3 | 7.2 | 2.7 | 2.4 | 6.3 | x | x
CC1(C)CC(=O)C=C(N2CCNCC2)C1 | -4.6 | 0.0 | 5.9 | -2.1 | -4.9 | 17.5 | x | x
CC1CCN(c2ncnc3ccccc23)CC1 | 14.2 | 73.4* | 10.7 | -0.3 | 11.3 | -35.6 | 7.8 | -1.0
O=c1[nH]cccc1-c1nc2ccccc2n1Cc1ccc(F)cc1 | -3.4 | 87.2* | 4.2 | -2.1 | 3.0 | 4.8 | -2.8 | -0.5
O=C(Nc1ccc(Oc2ccccc2)cc1)c1csc(COCCO)n1 | -37.1 | 92.0* | x | x | x | x | 112.9* | -0.8
COc1ccc(N(Cc2cc3ccccc3[nH]c2=O)S(=O)(=O)c2ccc(C)cc2)cc1 | -25.1 | 2.6 | 6.0 | 4.6 | -5.4 | -13.3 | x | x
Cc1ccc(-c2nn3c(C)nnc3c3ccccc23)cc1S(=O)(=O)NC(C)c1ccccc1 (configuration not stated) | 24.1 | 15.1* | 14.1 | 3.8 | -7.9 | 18.9 | 22.9* | 0.9
Cc1ccc(N2C(=O)c3cccc4c([N+](=O)[O-])ccc(c34)C2=O)c2cccnc12 | -16.2 | 14.1* | -2.8 | 0.0 | 32.5 | -45.0 | 17.3* | 0.5
CCCCC[C@@H](/C=C/C1C(=O)C=C[C@H]1C/C=C\CCCC(=O)OC)OC(C)=O (some centres not stated) | -7.5 | 59.2* | x | x | x | x | 89.9* | 0.3
O=C(CN1CCN(c2ccccc2)CC1)Nc1cccc([N+](=O)[O-])c1 | 2.1 | -3.8 | -10.5 | -2.4 | 0.4 | 2.3 | x | x
O=C(c1ccccc1)C1(c2ccccc2)OC1c1ccccc1 (configuration not stated) | -5.8 | -7.4 | x | x | x | x | x | x
Fc1cccc(-c2nnn3c2nc(Cl)c2ccccc23)c1 | -69.4 | 14.0* | 12.7 | x | x | x | 6.4 | 3.8*
C=CCNC(=O)/C(=C/c1cn(-c2ccccc2)nc1-c1cccc([N+](=O)[O-])c1)NC(=O)c1ccccc1 | -4.9 | 15.9* | 3.7 | -0.5 | 20.0 | 28.3 | 7.8 | 0.4
CCN1C(=O)c2cccc3c(S(=O)(=O)Nc4ncccc4C)ccc1c23 | -7.0 | 1.9 | -5.8 | -0.6 | 7.5 | 33.6 | x | x
OCCC#Cc1ccc(CN2CCN(C3CCCCC3)C(CCO)C2)cc1 (configuration not stated) | 6.3 | 13.0* | 5.6 | 2.4 | -2.7 | -10.7 | 0.3 | 0.1
COc1ccccc1C(=O)O/N=C(\N)c1ccccn1 | -120.8 | -1.7 | -4.6 | 2.3 | -68.6 | -118.4 | x | x
Cc1cc(C)nc(N2C(=O)CC(C(=O)O)NC2=NCCc2c[nH]c3ccccc23)n1 (configuration not stated) | -9.9 | 14.1* | -12.0 | 0.5 | 12.1 | 13.7 | 0.8 | 0.3
CCCCCCNC(=O)CC(NS(=O)(=O)c1ccc(OC)cc1)C(C)C (configuration not stated) | 4.0 | 21.2* | 4.3 | -2.6 | -4.4 | 7.8 | -1.5 | 0.4
CCn1nnnc1SCC(=O)Nc1ccc(F)cc1 | -16.1 | 14.2* | 1.9 | -0.3 | -7.0 | 9.3 | 71.0* | 0.1
O=C1c2ccccc2C(=O)N1Cc1cnc(N2CCN(c3ccccc3)CC2)s1 | -5.0 | -4.4 | 21.5 | -0.1 | 18.8 | -17.9 | x | x
SMILES | NR2E3 ag-1 | GalR3 antag | GASC-1 inh | NR2E3 ag-2 | Jurkat NFkB inh | 697 NFkB inh | GalR3 antag conf | CNG parental
O=C1OCc2ccc(NC(=O)c3sccc3Cl)cc21 | -1.9 | 15.1* | 3.4 | 0.7 | -2.4 | -0.8 | 6.8 | 0.1
CCN(CC)c1ccc(Nc2cc3n(c(=O)n2)CCc2cc(OC)c(OC)cc2-3)cc1 | 31.1 | 47.5* | 31.8 | -4.1 | 5.9 | -23.3 | 63.8* | 0.1
COc1cc(C)c(Br)cc1S(=O)(=O)NCc1ccncc1 | 37.6 | 39.4* | -3.3 | 6.9 | 30.4 | -33.2 | 58.0* | -0.2
COc1ccc(-c2cc(C(F)(F)F)nc(S(C)(=O)=O)n2)cc1 | -5.5 | 31.8* | 2.7 | 0.2 | -5.0 | -17.0 | 13.4* | 1.1
CCOc1ccc(OCc2cccc(C(=O)N3CCCC3)c2)cc1 | -221.5 | -1.0 | 4.4 | -1.9 | 6.9 | -66.8 | x | x
Cc1sc2nc(C(C)C)nc(SCC(=O)N3c4ccccc4CC3C)c2c1C (configuration not stated) | -2.1 | -0.9 | 1.5 | 1.6 | 1.6 | -39.1 | x | x
O=C(O)C1C=CCC(C(=O)O)C1 (configuration not stated) | 5.8 | -4.3 | x | x | x | x | x | x
Cc1cc(OCC(=O)Nc2ccncc2)c(C)cc1Br | -8.7 | 76.6* | 2.8 | 5.9 | 1.8 | -11.9 | 116.8* | -0.2
Cc1cc(COc2ccccc2OCc2cc(C)no2)on1 | -18.2 | 4.5 | x | -3.4 | 0.8 | 12.0 | x | x
COc1ccc(NC(=O)COC(=O)C2CC(=O)N(CCc3ccc(OC)c(OC)c3)C2)cc1Cl (configuration not stated) | 9.6 | -2.9 | -2.4 | 0.5 | -7.4 | 9.1 | x | x
Cc1cc(NC(=O)C(=O)NCCN2CCN(C(=O)c3cccs3)CC2)ccc1Br | 9.8 | -7.1 | 160.0 | -0.5 | 9.7 | -16.0 | x | x
CCOc1ccc(N(CC(=O)Nc2ccc(C)c(C)c2)S(=O)(=O)c2c(C)noc2C)cc1 | -32.8 | -2.1 | -5.6 | -0.8 | 12.2 | -16.9 | x | x
Cc1ccc(Nc2c(-c3ccc(N4CCOCC4)cc3)nc3cnccn23)cc1 | -1.1 | 16.0* | 2.8 | 1.0 | -5.4 | -6.2 | 5.9 | -0.4
Cc1ccc(NC(=O)CSc2ncnc3ccccc23)cc1S(=O)(=O)N1CCCCC1 | -30.3 | 84.9* | 1.5 | 0.7 | 2.2 | -60.3 | 104.0* | -1.5
